Results taken from ChEMBL document CHEMBL3272177, “Hypolipidemic alkoxybenzoic acids” (1976).

Experiments:
Parameters in all cases: scale not given: the % may be the effect or the level left
Rattus norvegicus [1] = species on record: Rattus norvegicus; assay: Reduction in sterol level in CFE rat […] in serum at 0.3% of diet treated through diet for 6 days relative to control; type: functional
Rattus norvegicus [2] = species on record: Rattus norvegicus; assay: Reduction in triglyceride level in CFE rat […] in serum at 0.3% of diet treated through diet for 6 days relative to control; type: functional
Rattus norvegicus [3] = species on record: Rattus norvegicus; assay: Reduction in sterol level in CFE rat […] in serum at 0.1% of diet treated through diet for 6 days relative to control; type: functional
Summary of the method: (§1)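 Compound dissolved in methanol-chloroform (1:3 v/v), mixed into ground rat chow at 0.1, 0.05 or 0.025% (w/w), and solvent evaporated; controls received solvent-treated chow. Rats fed ad libitum with water for 6 days, then killed fed and bled. Serum sterols and triglycerides measured by autoanalyzer. Values given as percent of control, mean ± SE; significance by Student's t test.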

Rattus norvegicus [4] = species on record: Rattus norvegicus; assay: Reduction in sterol level in CFE rat […] in serum at 0.05% of diet treated through diet for 6 days relative to control; type: functional; summary of the method: as §1
Rattus norvegicus [5] = species on record: Rattus norvegicus; assay: Reduction in sterol level in CFE rat […] at 0.025% of diet treated through diet for 6 days relative to control; type: functional, Serum; summary of the method: as §1
Rattus norvegicus [6] = species on record: Rattus norvegicus; assay: Reduction in triglyceride level in CFE rat […] in serum at 0.1% of diet treated through diet for 6 days relative to control; type: functional; summary of the method: as §1
Rattus norvegicus [7] = species on record: Rattus norvegicus; assay: Reduction in triglyceride level in CFE rat […] in serum at 0.05% of diet treated through diet for 6 days relative to control; type: functional; summary of the method: as §1
Rattus norvegicus [8] = species on record: Rattus norvegicus; assay: Reduction in triglyceride level in CFE rat […] at 0.025% of diet treated through diet for 6 days relative to control; type: functional, Serum; summary of the method: as §1
Rattus norvegicus [9] = species on record: Rattus norvegicus; assay: Reduction in sterol level in CFE rat […] in serum at 0.005% of diet treated through diet for 6 days relative to control; type: functional
Rattus norvegicus [10] = species on record: Rattus norvegicus; assay: Reduction in triglyceride level in CFE rat […] in serum at 0.005% of diet treated through diet for 6 days relative to control; type: functional

Row | SMILES | Activity (Rattus norvegicus [1]) | Activity (Rattus norvegicus [2]) | Activity (Rattus norvegicus [3]) | Activity (Rattus norvegicus [4]) | Activity (Rattus norvegicus [5]) | Activity (Rattus norvegicus [6]) | Activity (Rattus norvegicus [7]) | Activity (Rattus norvegicus [8]) | Activity (Rattus norvegicus [9]) | Activity (Rattus norvegicus [10])
1 | CCOC(=O)C(C)(C)Oc1ccc(Cl)cc1 [CLOFIBRATE] | 81% | 42% | – | – | – | – | – | – | – | –
2 | CCCCCCCCCCC/C=C/CCCOc1ccc(C(=O)OC)cc1 | – | – | 75% | 73% | 68% | 68% | 57% | 72% | – | –
3 | CCCCCCCCCCCCCCCC(C)(C)Oc1ccc(C(=O)O)cc1 | – | – | 96% | 112% | 101% | 100% | 111% | 103% | – | –
4 | CCSCCCCCCCCCCCCCCCCOc1ccc(C(=O)O)cc1 | – | – | 90% | 88% | 89% | 45% | 48% | 59% | – | –
5 | FC(F)(F)c1ccc(-c2ccc(OCCN3CCCC3)cc2)cc1 [BOXIDINE] | – | – | – | – | – | – | – | – | 60% | 55%
6 | CCCCNCCCCCCCCCCCOc1ccc(C(=O)O)cc1 | – | – | 100% | 104% | 98% | 100% | 103% | 119% | – | –
7 | CCCCCCCCC/C=C/CCCOc1ccc(C(=O)O)cc1 | – | – | 77% | 73% | 87% | 87% | 89% | 89% | – | –
8 | CCCCCCCCCCCCCCCCOc1ccc(C(=O)O)cc1 | – | – | 74% | 83% | 89% | 46% | 62% | 58% | – | –
9 | CCCCCCCCCCCCCCCCOc1c(Br)cc(C(=O)OC)cc1[N+](=O)[O-] | – | – | 97% | 93% | 93% | 95% | 101% | 113% | – | –
10 | CCCCSCCCCCCCCCCCOc1ccc(C(=O)OC)cc1 | – | – | 96% | 92% | 100% | 69% | 62% | 87% | – | –
11 | CCCCCCCCCCCC(CCOc1ccc(C(=O)O)cc1)N=[N+]=[N-] (centres undefined) | – | – | 76% | 89% | 105% | 55% | 60% | 98% | – | –
12 | CCCCCCCCCCCCCCCCOc1c(C)cc(C(=O)O)cc1C | – | – | 97% | 89% | 78% | 82% | 79% | 68% | – | –
13 | CCCCCCCCCCCC(CCOc1ccc(C(=O)OC)cc1)OS(=O)(=O)c1ccc(C)cc1 (centres undefined) | – | – | 98% | 103% | 102% | 86% | 91% | 91% | – | –
14 | CCCCNC(=O)CCCCCCCCCCOc1ccc(C(=O)O)cc1 | – | – | 88% | 96% | 99% | 85% | 87% | 93% | – | –
15 | O=C(O)CCCCCCCCCCOc1ccc(C(=O)O)cc1 | – | – | 94% | 100% | 96% | 100% | 135% | 118% | – | –
16 | COC(=O)c1ccc(OCCCCCCCCCCCSC#N)cc1 | – | – | 160% | 102% | 102% | 145% | 94% | 80% | – | –

Row | SMILES | Activity (Rattus norvegicus [1]) | Activity (Rattus norvegicus [2]) | Activity (Rattus norvegicus [3]) | Activity (Rattus norvegicus [4]) | Activity (Rattus norvegicus [5]) | Activity (Rattus norvegicus [6]) | Activity (Rattus norvegicus [7]) | Activity (Rattus norvegicus [8]) | Activity (Rattus norvegicus [9]) | Activity (Rattus norvegicus [10])
17 | CCCCCCCCCCCCCCCCOc1ccc(C(=O)O)cc1[N+](=O)[O-] | – | – | 103% | 101% | 95% | 122% | 120% | 93% | – | –
18 | O=C(O)c1ccc(OC(=O)C2C3CC4CC(C3)CC2C4)cc1 (centres undefined) | – | – | 92% | 99% | 93% | 113% | 101% | 90% | – | –
19 | O=C(O)c1ccc(OCCCCCCCCCCCCCCCS)cc1 | – | – | 82% | 81% | 100% | 40% | 42% | 56% | – | –
20 | CCCC[S+]([O-])CCCCCCCCCCCOc1ccc(C(=O)O)cc1 (centres undefined) | – | – | 102% | 97% | 102% | 44% | 54% | 83% | – | –
21 | CCCCCCCCCCCCC/C=C\COc1ccc(C(=O)OC)cc1 | – | – | 82% | 83% | 89% | 89% | 83% | 96% | – | –
22 | O=C(O)c1ccc(OC23CC4CC(CC(C4)C2)C3)cc1 | – | – | 88% | 87% | 90% | 85% | 89% | 85% | – | –
23 | C=CCCCCCCCCCOc1ccc(C(=O)OC)cc1 | – | – | 90% | 94% | 97% | 58% | 52% | 65% | – | –
24 | CCCCCCCCCCCC(CCOc1ccc(C(=O)O)cc1)SCC (centres undefined) | – | – | 83% | 93% | 95% | 44% | 74% | 68% | – | –
25 | CCOCCCCCCCCCCCOc1ccc(C(=O)O)cc1 | – | – | 95% | 109% | 103% | 63% | 73% | 66% | – | –
26 | CCCCCCCCCCCCCCCCOc1ccc(C(=O)OC2CCN(C)CC2)cc1 | – | – | 96% | 87% | 85% | 117% | 110% | 100% | – | –
27 | CCCCCCCCCCC/C(CCOc1ccc(C(=O)OC)cc1)=N/O | – | – | 64% | 67% | 74% | 32% | 43% | 53% | – | –
28 | CCCCCCCCCC/C=C/CCCOc1ccc(C(=O)O)cc1 | – | – | 79% | 92% | 92% | 92% | 76% | 72% | – | –
29 | COC(=O)c1ccc(OCCCCCCCCCCCO)cc1 | – | – | 92% | 94% | 94% | 72% | 86% | 140% | – | –
30 | CCCCCCCCCCCCC(CCC)Oc1ccc(C(=O)O)cc1 (centres undefined) | – | – | 74% | 76% | 78% | 53% | 62% | 70% | – | –
31 | COCCCCCCCCCCCOc1ccc(C(=O)O)cc1 | – | – | 97% | 90% | 79% | 64% | 53% | 80% | – | –
32 | O=C(O)c1ccc(OC2CCCCCCCCCCC2)cc1 | – | – | 86% | 94% | 87% | 87% | 81% | 97% | – | –
